Active and inactive are the calls of the source. No cut-off for these calls is given here.

The target in assay [1] is T1, Histone-lysine N-methyltransferase EHMT2 (Homo sapiens, UniProt Q96KQ7).
T1 sequence (Q96KQ7 whole entry): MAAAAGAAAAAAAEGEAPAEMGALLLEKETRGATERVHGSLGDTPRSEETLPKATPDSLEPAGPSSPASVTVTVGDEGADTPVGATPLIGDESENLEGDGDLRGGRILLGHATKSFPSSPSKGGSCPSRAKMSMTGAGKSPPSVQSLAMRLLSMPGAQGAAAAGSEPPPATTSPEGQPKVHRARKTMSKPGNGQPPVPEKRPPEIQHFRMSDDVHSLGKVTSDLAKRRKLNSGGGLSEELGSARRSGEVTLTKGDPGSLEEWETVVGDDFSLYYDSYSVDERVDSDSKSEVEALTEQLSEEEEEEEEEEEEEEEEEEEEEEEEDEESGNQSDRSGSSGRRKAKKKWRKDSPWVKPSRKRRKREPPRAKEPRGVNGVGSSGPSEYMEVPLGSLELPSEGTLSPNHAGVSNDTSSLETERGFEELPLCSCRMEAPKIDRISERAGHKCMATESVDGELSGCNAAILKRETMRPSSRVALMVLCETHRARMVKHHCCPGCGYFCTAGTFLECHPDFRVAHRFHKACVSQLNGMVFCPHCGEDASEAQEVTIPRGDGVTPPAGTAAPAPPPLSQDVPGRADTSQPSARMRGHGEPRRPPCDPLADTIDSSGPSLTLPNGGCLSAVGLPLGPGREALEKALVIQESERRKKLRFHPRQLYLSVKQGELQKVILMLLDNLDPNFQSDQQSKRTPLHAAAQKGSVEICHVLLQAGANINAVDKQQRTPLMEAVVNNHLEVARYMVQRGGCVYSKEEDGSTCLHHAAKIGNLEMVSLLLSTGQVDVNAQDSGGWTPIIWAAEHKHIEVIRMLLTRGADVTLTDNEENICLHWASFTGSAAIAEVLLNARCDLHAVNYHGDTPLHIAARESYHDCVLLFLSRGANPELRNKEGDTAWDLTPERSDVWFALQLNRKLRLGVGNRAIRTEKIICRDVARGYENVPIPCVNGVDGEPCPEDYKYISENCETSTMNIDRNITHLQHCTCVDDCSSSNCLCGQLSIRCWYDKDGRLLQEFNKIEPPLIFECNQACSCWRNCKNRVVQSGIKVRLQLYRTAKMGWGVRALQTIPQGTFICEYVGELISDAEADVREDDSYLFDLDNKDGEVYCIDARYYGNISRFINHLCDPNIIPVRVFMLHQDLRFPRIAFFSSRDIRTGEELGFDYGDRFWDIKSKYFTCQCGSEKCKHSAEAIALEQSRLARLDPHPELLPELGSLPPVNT
Description: Inhibition of G9a (unknown origin) incubated for 15 mins before addition of biotinylated peptide H3 (1 to 21) and SAM by methylation assay. The procedure, abridged: (§1)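 AlphaLISA assays were run in modified Tris pH 9.0 with 100 nM biotinylated H3(1-21) and SAM at Km: MLL1 2 nM enzyme with 2 μM SAM; SUV39H1 3 nM with 20 μM; SET7/9 0.2 nM with 0.22 μM; G9a 0.03 nM with 50 μM. Enzyme and compound were preincubated for 15 min, then reacted for 60 min at room temperature before the beads were added. IC50 came from a nonlinear dose-response fit.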

The nature of assay [2]: Binding affinity to DNA (unknown origin) at 0.0625 to 0.5 mM by ethidium bromide dye based agarose gel electrophoresis method.
The target of assay [3] is T2, Histone-lysine N-methyltransferase SETD7 (Homo sapiens, UniProt Q8WTS6).
T2 sequence (Q8WTS6 whole entry): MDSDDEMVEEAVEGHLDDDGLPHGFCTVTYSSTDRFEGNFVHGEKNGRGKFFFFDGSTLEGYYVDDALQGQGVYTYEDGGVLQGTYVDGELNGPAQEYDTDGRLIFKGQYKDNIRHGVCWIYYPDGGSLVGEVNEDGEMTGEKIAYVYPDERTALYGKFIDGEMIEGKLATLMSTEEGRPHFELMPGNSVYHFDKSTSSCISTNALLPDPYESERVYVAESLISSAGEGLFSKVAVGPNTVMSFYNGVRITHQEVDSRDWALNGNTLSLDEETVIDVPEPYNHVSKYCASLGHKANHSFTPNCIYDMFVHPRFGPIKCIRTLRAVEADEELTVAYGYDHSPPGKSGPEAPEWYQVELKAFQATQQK
Description: Inhibition of SET7/9 (unknown origin) incubated for 15 mins before addition of biotinylated peptide H3 (1 to 21) and SAM by methylation assay. The procedure, abridged: as §1

The target in assay [4] is T3, Histone-lysine N-methyltransferase SUV39H1 (Homo sapiens, UniProt O43463).
T3 sequence (O43463 whole entry): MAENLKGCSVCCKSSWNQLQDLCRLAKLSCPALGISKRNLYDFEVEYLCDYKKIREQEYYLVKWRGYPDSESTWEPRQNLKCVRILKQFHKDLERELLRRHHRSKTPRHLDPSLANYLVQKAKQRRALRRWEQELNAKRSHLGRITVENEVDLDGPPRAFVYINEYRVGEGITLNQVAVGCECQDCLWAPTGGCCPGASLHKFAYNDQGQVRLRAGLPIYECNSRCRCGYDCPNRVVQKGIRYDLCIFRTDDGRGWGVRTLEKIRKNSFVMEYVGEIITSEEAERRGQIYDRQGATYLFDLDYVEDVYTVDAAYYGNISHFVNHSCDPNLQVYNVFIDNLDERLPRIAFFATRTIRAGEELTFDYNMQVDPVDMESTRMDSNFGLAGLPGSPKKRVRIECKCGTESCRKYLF
Description: Inhibition of SUV39H1 (unknown origin) incubated for 15 mins before addition of biotinylated peptide H3 (1 to 21) and SAM by methylation assay. Summed up:
as §1

Assay [5] deals with DNA (cytosine-5)-methyltransferase 3B (Homo sapiens, UniProt Q9UBC3). Description: Inhibition of DNMT3B (unknown origin) incubated for 15 mins before addition of [3H]-SAM and poly(dI-dC).poly(dI-dC) by liquid scintillation counting based radioactive methylation assay.
The target of assay [6] is T4, DNA (cytosine-5)-methyltransferase 1 (Mus musculus, UniProt P13864). Description: (§2) Binding affinity to N-terminal His6-tagged mouse DNMT1 (731 to 1602 residues) expressed in Escherichia coli BL21 (DE3) by SPR assay. Summed up:
(§3)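 Measured by SPR at 25°C. Purified mouse DNMT1 was amine-coupled to a CM5 chip in 10 mM sodium acetate pH 5.0 and equilibrated overnight in HBS-EP (10 mM HEPES pH 7.4, 150 mM NaCl, 3 mM EDTA, 0.05% P20, 0.1% DMSO). Serially diluted compounds were injected with 120 s contact and 120 s dissociation, and KD was derived by the instrument evaluation software.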

Assay [7] concerns the target DNA (cytosine-5)-methyltransferase 1 (Mus musculus) (UniProt P13864). Described as §2. The procedure, abridged: as §3
Assay [8] concerns the target DNA (cytosine-5)-methyltransferase 3A (Homo sapiens, UniProt Q9Y6K1). Kind of assay: Inhibition of DNMT3A (unknown origin) incubated for 15 mins before addition of [3H]-SAM and poly(dI-dC).poly(dI-dC) by liquid scintillation counting based radioactive methylation assay.
Assay [9] concerns the target T4, DNA (cytosine-5)-methyltransferase 1. Kind of assay: Inhibition of N-terminal His6-tagged mouse DNMT1 (731 to 1602 residues) expressed in Escherichia coli BL21 (DE3) incubated for 15 mins before addition of [3H]-SAM and poly(dI-dC).poly(dI-dC) by liquid scintillation counting based radioactive methylation assay. Summed up:
(§4)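 Enzyme was preincubated with compound for 15 min at room temperature, then reacted for 60 min at 37°C. Products were filter-captured, washed and counted by scintillation. IC50 came from a nonlinear dose-response fit; single-point tests used 50 µM.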

For assay [10], the target named is Histone-lysine N-methyltransferase 2A (Homo sapiens, UniProt Q03164). Kind of assay: Inhibition of MLL1 (unknown origin) incubated for 15 mins before addition of biotinylated peptide H3 (1 to 21) and SAM by methylation assay. The procedure, abridged: as §1
Assay [11] has as its target DNA (cytosine-5)-methyltransferase 1 (Mus musculus) (UniProt P13864). Description: Inhibition of N-terminal His6-tagged mouse DNMT1 (731 to 1602 residues) at 200 uM expressed in Escherichia coli BL21 (DE3) incubated for 2 hrs using S-adenosylmethionine by ELISA. The procedure, abridged:
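Mouse DNMT1 was purified by HisTrap, SUMO-tag cleavage, heparin and gel filtration. 200 nM enzyme was incubated with 200 μM compound (1% DMSO) and AdoMet in DNMT assay buffer at 37°C for 2 h. Capture and detection antibodies were then applied, followed by developer for 10 min at room temperature. Absorbance was read at 450 nm, with AdoHcy as reference.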

The test system of the next assay is HCT-116. Description: Antiproliferative activity against human HCT116 cells assessed as inhibition of cell proliferation at 1.25 to 10 uM after 24 to 72 hrs by MTT assay. Format: functional, cell-based. The procedure, abridged:
(§5)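 HCT116 maintained in McCoy's 5A and Capan-1 in DMEM, each with 10% FBS, at 37°C under 5% CO2. Cells were exposed to a range of compound concentrations from DMSO stocks, with DMSO-matched controls. Viability was read by MTT absorbance at 490 nm, and percent proliferation was normalized to control cells.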

Another assay relates to CAPAN-1. Description: Antiproliferative activity against human Capan1 cells assessed as inhibition of cell proliferation at 1.25 to 10 uM after 24 to 72 hrs by MTT assay. The class given is functional, cell-based. Summed up: as §5
Assay [12] concerns the target DNA (cytosine-5)-methyltransferase 1 (Mus musculus) (UniProt P13864). Description: Inhibition of N-terminal His6-tagged mouse DNMT1 (731 to 1602 residues) expressed in Escherichia coli BL21 (DE3) at 50 uM incubated for 15 mins before addition of [3H]-SAM and poly(dI-dC).poly(dI-dC) by liquid scintillation counting based radioactive methylation assay. Summed up:
as §4

DNA (cytosine-5)-methyltransferase 1 (Mus musculus), sequence (P13864 whole entry, the tested form may be a part): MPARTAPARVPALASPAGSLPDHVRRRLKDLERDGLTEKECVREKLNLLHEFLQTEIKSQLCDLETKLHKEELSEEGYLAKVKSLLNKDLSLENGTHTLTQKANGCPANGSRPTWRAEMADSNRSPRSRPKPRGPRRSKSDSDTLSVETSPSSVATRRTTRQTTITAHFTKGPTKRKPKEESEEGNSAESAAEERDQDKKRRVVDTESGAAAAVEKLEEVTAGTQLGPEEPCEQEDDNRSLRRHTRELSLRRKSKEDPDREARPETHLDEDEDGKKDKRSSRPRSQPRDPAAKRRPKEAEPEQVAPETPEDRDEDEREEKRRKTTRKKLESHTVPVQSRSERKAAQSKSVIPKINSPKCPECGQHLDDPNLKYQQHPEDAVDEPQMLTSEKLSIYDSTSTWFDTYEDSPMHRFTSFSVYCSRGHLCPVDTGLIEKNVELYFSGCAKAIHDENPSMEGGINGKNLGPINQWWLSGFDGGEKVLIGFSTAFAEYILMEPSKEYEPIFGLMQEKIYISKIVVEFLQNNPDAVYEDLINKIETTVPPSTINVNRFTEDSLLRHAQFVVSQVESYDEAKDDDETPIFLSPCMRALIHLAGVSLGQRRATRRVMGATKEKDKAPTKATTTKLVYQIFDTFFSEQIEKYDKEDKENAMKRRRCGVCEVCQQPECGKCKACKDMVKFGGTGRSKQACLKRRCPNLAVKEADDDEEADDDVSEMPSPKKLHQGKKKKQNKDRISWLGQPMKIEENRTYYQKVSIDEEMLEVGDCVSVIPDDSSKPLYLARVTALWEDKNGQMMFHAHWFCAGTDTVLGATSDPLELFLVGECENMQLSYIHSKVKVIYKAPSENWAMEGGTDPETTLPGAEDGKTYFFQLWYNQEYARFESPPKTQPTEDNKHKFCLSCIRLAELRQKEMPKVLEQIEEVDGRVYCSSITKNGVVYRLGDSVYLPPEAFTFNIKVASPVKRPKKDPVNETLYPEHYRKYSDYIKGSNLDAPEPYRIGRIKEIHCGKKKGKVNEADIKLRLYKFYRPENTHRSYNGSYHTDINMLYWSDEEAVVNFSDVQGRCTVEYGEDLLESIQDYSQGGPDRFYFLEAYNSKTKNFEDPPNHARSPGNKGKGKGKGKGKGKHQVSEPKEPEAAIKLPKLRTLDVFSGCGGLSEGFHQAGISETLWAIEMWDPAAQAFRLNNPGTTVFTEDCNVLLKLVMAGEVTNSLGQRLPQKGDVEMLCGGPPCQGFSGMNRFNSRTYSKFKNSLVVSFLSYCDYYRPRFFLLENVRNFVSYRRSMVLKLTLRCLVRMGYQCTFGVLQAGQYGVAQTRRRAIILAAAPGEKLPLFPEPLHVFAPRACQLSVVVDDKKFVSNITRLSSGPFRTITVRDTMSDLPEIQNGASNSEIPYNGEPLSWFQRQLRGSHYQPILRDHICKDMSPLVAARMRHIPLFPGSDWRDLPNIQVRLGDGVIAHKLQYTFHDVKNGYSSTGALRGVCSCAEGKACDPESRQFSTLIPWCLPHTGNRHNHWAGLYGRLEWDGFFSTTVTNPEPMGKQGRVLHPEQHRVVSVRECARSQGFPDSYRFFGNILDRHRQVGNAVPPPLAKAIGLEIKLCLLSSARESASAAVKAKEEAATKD
T4 sequence (P13864 whole entry, the tested form may be a part): as above
DNA (cytosine-5)-methyltransferase 3A, sequence (Q9Y6K1 whole entry, looked up, the tested form may be a part): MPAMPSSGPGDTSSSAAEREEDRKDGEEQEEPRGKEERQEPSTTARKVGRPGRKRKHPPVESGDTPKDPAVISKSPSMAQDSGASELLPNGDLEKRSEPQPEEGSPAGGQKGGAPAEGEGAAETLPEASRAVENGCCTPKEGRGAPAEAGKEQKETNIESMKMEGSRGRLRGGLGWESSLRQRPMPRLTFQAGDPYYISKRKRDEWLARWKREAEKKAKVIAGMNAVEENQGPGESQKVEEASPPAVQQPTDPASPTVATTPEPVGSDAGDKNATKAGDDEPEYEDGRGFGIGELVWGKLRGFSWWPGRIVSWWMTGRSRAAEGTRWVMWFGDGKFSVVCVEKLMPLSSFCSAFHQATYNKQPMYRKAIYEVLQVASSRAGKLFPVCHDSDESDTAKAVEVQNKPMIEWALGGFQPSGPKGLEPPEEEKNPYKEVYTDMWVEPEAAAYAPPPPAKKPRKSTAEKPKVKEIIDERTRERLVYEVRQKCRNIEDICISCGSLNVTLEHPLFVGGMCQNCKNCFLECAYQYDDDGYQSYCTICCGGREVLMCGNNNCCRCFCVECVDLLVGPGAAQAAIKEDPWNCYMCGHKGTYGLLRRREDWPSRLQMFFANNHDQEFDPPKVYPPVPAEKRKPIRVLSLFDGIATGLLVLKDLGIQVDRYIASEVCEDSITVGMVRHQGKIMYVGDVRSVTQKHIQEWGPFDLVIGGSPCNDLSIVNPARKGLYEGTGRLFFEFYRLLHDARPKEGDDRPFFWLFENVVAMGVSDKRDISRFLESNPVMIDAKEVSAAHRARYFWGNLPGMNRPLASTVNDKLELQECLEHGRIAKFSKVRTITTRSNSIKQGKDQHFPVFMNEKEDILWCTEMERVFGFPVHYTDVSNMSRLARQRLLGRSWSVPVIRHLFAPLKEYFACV

Regarding `OC(CNCCc1c[nH]c2ccccc12)Cn1c2ccccc2c2ccccc21` (racemic), the IC50 in assay [1] was over 150 µM; in assay [3], over 150 µM; in [4], over 150 µM; in assay [5] it was over 200 µM; in assay [8], over 200 µM; in assay [9] it was 10.3 µM. The same compound gave an IC50 in assay [10] of over 150 µM. The result in [2] was inactive. The compound also had a Kd in [6] of 1.09 µM. Also, the Activity result in assay [7] was “Dose-dependent effect”. Besides, in [11], the inhibition was over 60%.
`CC(C)NC[C@@H](O)COC(Cn1c2ccccc2c2ccccc21)Cn1c2ccccc2c2ccccc21`: the inhibition result with HCT-116 and with CAPAN-1 was “Active” in each case. For the same compound, the IC50 in assay [9] was determined as 2.5 µM.
With `OC(CNC1CC1)Cn1c2ccccc2c2ccccc21` (racemic), the inhibition in assay [12] was 42.6%.
As for `OC(CNCCc1ccccc1)Cn1c2ccccc2c2ccccc21` (racemic), the IC50 in [9] is 20.7 µM. Moreover, the inhibition in assay [12] was found to be 73.9%.
Regarding `Nc1ncnc2c1ncn2[C@@H]1O[C@H](CSCC[C@H](N)C(=O)O)[C@@H](O)[C@H]1O`, in [11], the inhibition entry is “Active”.
Regarding `CC1CCN(CC(O)Cn2c3ccccc3c3ccccc32)CC1` (racemic), in assay [9], the IC50 was determined as 84.1 µM. Besides, the inhibition in [12] stood at 52.4%.
With `COc1cccc2c1C(=O)c1c(O)c3c(c(O)c1C2=O)C[C@@](O)(C(=O)CO)C[C@@H]3O[C@H]1C[C@H](N)[C@H](O)[C@H](C)O1`, the outcome in assay [2] was Active.
For `OCCCNCC(O)Cn1c2ccccc2c2ccccc21` (racemic), in assay [12], the inhibition was determined as 42.5%.
On the same count and under the same terms, then `COc1ccc(NCC(O)Cn2c3ccccc3c3ccccc32)cc1` (racemic), with 0.6%; and `OC(CNCCOc1ccccc1)Cn1c2ccccc2c2ccccc21` (racemic), with 29.7%.
As for `CC(C)NC[C@H](O)COC(Cn1c2ccccc2c2ccccc21)Cn1c2ccccc2c2ccccc21`, the inhibition result with HCT-116 and in the assay with CAPAN-1 was “Active” throughout. Moreover, the IC50 in assay [9] came out at 1.8 µM.
As for `OC(CN1CCOCC1)Cn1c2ccccc2c2ccccc21` (racemic), in [12], the inhibition was -5%.
As to `O[C@@H](CNCCc1c[nH]c2ccccc12)Cn1c2ccccc2c2ccccc21`, the inhibition result with HCT-116 and in the assay with CAPAN-1 was “Active” in each case. Further, the IC50 in assay [9] turned out to be 15.6 µM.
As to `CNCC(O)Cn1c(C)c(C)c2ccccc21` (racemic), in assay [12], the inhibition came out at 1.1%.
Turning to `O[C@H](CNCCc1c[nH]c2ccccc12)Cn1c2ccccc2c2ccccc21`, the inhibition entry with HCT-116 and in the assay with CAPAN-1 was “Active” each time. For the same compound, the IC50 in assay [9] turned out to be 7.3 µM.
In the case of `OC(CNCC1CCCO1)Cn1c2ccccc2c2ccccc21` (racemic), the inhibition in assay [12] stood at 40.1%.
Turning to `Cc1cc(Nc2ccc(NC(=O)c3ccc(Nc4ccnc5ccccc45)cc3)cc2)nc(N)n1`, the result in assay [2] was Active.
Turning to `OCCNCC(O)Cn1c2ccc(Br)cc2c2cc(Br)ccc21` (racemic), in assay [9], the concentration for half-maximal inhibition (IC50) stood at 14.1 µM. Moreover, the inhibition in [12] turned out to be 99.7%.
`CCCN(CCC)CC(O)Cn1c2ccccc2c2ccccc21` (racemic): in [12], the inhibition is 5.5%.
In the case of `OC(CNCCc1c[nH]c2ccccc12)Cn1c2ccc(Cl)cc2c2cc(Cl)ccc21` (racemic), the IC50 in assay [9] is 2.5 µM. For the same compound, the inhibition in assay [12] came out at 89.5%.
As to `Cc1c(C)n(CC(O)CNC2CCCCC2)c2ccccc12` (racemic), the inhibition in [12] worked out at 2.4%.
On to `COCCNCC(O)Cn1c2ccccc2c2ccccc21` (racemic), for which the IC50 in [9] is 29.6 µM. In addition, the inhibition in [12] amounted to 71%.
In the case of `OC(CNCc1ccccc1)Cn1c2c(c3ccccc31)CCCC2` (racemic), in [9], the IC50 was 80.9 µM. Further, the inhibition in assay [12] turned out to be 62.9%.

Source of the values: ChEMBL document CHEMBL3351464, “Identifying novel selective non-nucleoside DNA methyltransferase 1 inhibitors through docking-based virtual screening” (J Med Chem, 2014).
